{"source": "ChEMBL document CHEMBL4732210", "about": "“Discovery of new phenyl sulfonyl-pyrimidine carboxylate derivatives as the potential multi-target drugs with effective anti-Alzheimer's action: Design, synthesis, crystal structure and in-vitro biological evaluation” (Eur J Med Chem, 2021)", "assay_type_in_all_cases": "cell-based", "details_in_all_cases": "Erythrocyte", "key": {"[1]": {"compound": "CCOC(=O)c1c(C)nc(N2CCN(S(=O)(=O)c3ccc(NC(C)=O)c(Cl)c3)CC2)nc1-c1ccc(OC)c(OC)c1", "assay": "Non-competitive inhibition of AChE in human erythrocytes assessed as Km at 25 nM measured at 2 mins interval for 10 mins by Lineweaver-Burk plot analysis", "summary_of_the_method": "(§1)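 Human AChE kinetics in the Ellman DTNB assay. Inhibitor at 25, 50 and 100 nM, each with six ATCI concentrations, against an inhibitor-free series. Activity read every 2 min over 10 min. Km and Vmax from Michaelis–Menten non-linear regression; mechanism from Lineweaver–Burk plots; Ki from Dixon plot over four inhibitor concentrations and from slope/intercept replots. Triplicate.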"}, "[2]": {"compound": "CCOC(=O)c1c(C)nc(N2CCN(S(=O)(=O)c3ccc(NC(C)=O)c(Cl)c3)CC2)nc1-c1ccc(OC)c(OC)c1", "assay": "Non-competitive inhibition of AChE in human erythrocytes assessed as Vmax at 50 nM measured at 2 mins interval for 10 mins by Lineweaver-Burk plot analysis", "summary_of_the_method": "as §1"}, "[3]": {"compound": "CCOC(=O)c1c(C)nc(N2CCN(S(=O)(=O)c3ccc(NC(C)=O)c(Cl)c3)CC2)nc1-c1ccc(OC)c(OC)c1", "assay": "Non-competitive inhibition of AChE in human erythrocytes assessed as Vmax at 100 nM measured at 2 mins interval for 10 mins by Lineweaver-Burk plot analysis", "summary_of_the_method": "as §1"}, "[4]": {"compound": "CCOC(=O)c1c(C)nc(N2CCN(S(=O)(=O)c3ccc(NC(C)=O)c(Cl)c3)CC2)nc1-c1ccc(OC)c(OC)c1", "assay": "Non-competitive inhibition of AChE in human erythrocytes assessed as Km at 50 nM measured at 2 mins interval for 10 mins by Lineweaver-Burk plot analysis", "summary_of_the_method": "as §1"}, "[5]": {"compound": "CCOC(=O)c1c(C)nc(N2CCN(S(=O)(=O)c3ccc(NC(C)=O)c(Cl)c3)CC2)nc1-c1ccc(OC)c(OC)c1", "assay": "Non-competitive inhibition of AChE in human erythrocytes assessed as Km at 100 nM measured at 2 mins interval for 10 mins by Lineweaver-Burk plot analysis", "summary_of_the_method": "as §1"}, "[6]": {"compound": "CCOC(=O)c1c(C)nc(N2CCN(S(=O)(=O)c3ccc(NC(C)=O)c(Cl)c3)CC2)nc1-c1ccc(OC)c(OC)c1", "assay": "Non-competitive inhibition of AChE in human erythrocytes assessed as Vmax at 25 nM measured at 2 mins interval for 10 mins by Lineweaver-Burk plot analysis", "summary_of_the_method": "as §1"}}}
{"protein": "Acetylcholinesterase (Homo sapiens), P22303 (protein) MRPPQCLLHTPSLASPLLLLLLWLLGGGVGAEGREDAELLVTVRGGRLRGIRLKTPGGPVSAFLGIPFAEPPMGPRRFLPPEPKQPWSGVVDATTFQSVCYQYVDTLYPGFEGTEMWNPNRELSEDCLYLNVWTPYPRPTSPTPVLVWIYGGGFYSGASSLDVYDGRFLVQAERTVLVSMNYRVGAFGFLALPGSREAPGNVGLLDQRLALQWVQENVAAFGGDPTSVTLFGESAGAASVGMHLLSPPSRGLFHRAVLQSGAPNGPWATVGMGEARRRATQLAHLVGCPPGGTGGNDTELVACLRTRPAQVLVNHEWHVLPQESVFRFSFVPVVDGDFLSDTPEALINAGDFHGLQVLVGVVKDEGSYFLVYGAPGFSKDNESLISRAEFLAGVRVGVPQVSDLAAEAVVLHYTDWLHPEDPARLREALSDVVGDHNVVCPVAQLAGRLAAQGARVYAYVFEHRASTLSWPLWMGVPHGYEIEFIFGIPLDPSRNYTAEEKIFAQRLMRYWANFARTGDPNEPRDPKAPQWPPYTAGAQQYVSLDLRPLEVRRGLRAQACAFWNRFLPKLLSATDTLDEAERQWKAEFHRWSSYMVHWKNQFDHYSKQDRCSDL", "values": [{"measurement": "Km", "setting": "[1]", "value": 0.0772, "unit": "µM"}, {"measurement": "Vmax", "setting": "[2]", "value": 6.52, "unit": "U/min"}, {"measurement": "Vmax", "setting": "[3]", "value": 5.54, "unit": "U/min"}, {"measurement": "Km", "setting": "[4]", "value": 0.0852, "unit": "µM"}, {"measurement": "Km", "setting": "[5]", "value": 0.0965, "unit": "µM"}, {"measurement": "Vmax", "setting": "[6]", "value": 7.2, "unit": "U/min"}]}
